Source: PubChem BioAssay (several laboratories)
CSN inh: inhibitors of CSN-mediated cullin deneddylation, primary screen, biochemical, fluorescence polarization, uHTS; COP9 signalosome complex subunit 5 (Homo sapiens), Q92905; Purified CSN, SCF-Nedd8-OG deneddylation; inhibition, % at 12.5 µM; hit rate 0.38% among 360,000; AID 651999, 2013;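 active = pattern-corrected inhibition above about 35%, with an unprinted fluorescence ratio check between 0.5 and 1.5, limit read from the data, passing the limit was not always enough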;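 also: 0% = enzyme with substrate and 100% = substrate without enzyme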
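test system = HEK293T-derived human Csn5 enzyme | amount = 0.24 nM Csn5 enzyme, final concentration | medium = Tris/NaCl/DTT buffer, pH 7.5 | schedule = 90 min reaction at room temperature | signal = FP | evaluation = inhibition of Csn5 cleavage, % | compound dosing = single dose of 12.5 µM compound with 0.25% DMSO | probe or stimulus = 10 nM SCFSkp2-Nedd8OG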
TPT1 inh: Candida albicans TPT1 enzyme inhibitors, primary screen, biochemical, fluorescence polarization. hit rate 0.81% among 300,000. recombinant caTPT1, FP RNA substrate dephosphorylation. inhibition, % at 5 µM;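 active = inhibition above the mean of all tested compounds plus 3 SD, set per screening campaign, cut at about 24% in these data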;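 also: plate controls were DMSO alone for no effect and ferristatin control at 100 nM for full effect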
HNF4A DNA FP: change in binding of human HNF4A to DNA, primary screen, biochemical, fluorescence polarization, FITC-DNA; hit rate 0.3% among 360,000; AID 1224865, 2016; 1 h; Hepatocyte nuclear factor 4-alpha (Homo sapiens), P41235; activity change, % at 10 µM; in the data active = activity change above about 30%, passing the limit was not always enough
Target sequence (P41235 whole entry, looked up): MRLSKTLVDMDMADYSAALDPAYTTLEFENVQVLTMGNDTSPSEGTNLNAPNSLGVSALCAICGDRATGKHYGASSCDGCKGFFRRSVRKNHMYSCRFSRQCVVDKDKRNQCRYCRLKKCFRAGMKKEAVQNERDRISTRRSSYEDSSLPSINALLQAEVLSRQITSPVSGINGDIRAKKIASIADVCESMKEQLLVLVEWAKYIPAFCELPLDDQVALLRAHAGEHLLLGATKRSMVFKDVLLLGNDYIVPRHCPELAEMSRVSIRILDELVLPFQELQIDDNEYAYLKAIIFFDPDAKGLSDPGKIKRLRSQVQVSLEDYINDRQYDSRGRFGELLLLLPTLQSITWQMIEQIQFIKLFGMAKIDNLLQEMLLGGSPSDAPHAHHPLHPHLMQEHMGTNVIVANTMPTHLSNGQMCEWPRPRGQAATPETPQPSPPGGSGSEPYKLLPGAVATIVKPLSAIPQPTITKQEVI
Rpn11 block: Rpn11 (PSMD14) deubiquitinase inhibitors, primary screen, biochemical, fluorescence polarization, uHTS | human 26S proteasome, Ub4-pepOG fluorescence polarization; 20S core pre-blocked with epoxomicin | inhibition, % at 20 µM | AID 588493, 2011 | hit rate 0.59% among 360,000 | 26S proteasome non-ATPase regulatory subunit 14 (Homo sapiens), O00487;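 active = inhibition at 20 µM, scaled to each plate's controls, above about 33%, limit read from the data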
Myeloid diff MLP: induction of myeloid progenitor differentiation, primary screen, cell-based, flow cytometry, MLPCN library. ER-HoxA9 myeloid progenitors, lysozyme-GFP differentiation. AID 624256, 2012. hit rate 1% among 360,000. calls only at 10 µM;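 active = normalized GFP-positive differentiation at or above the plate's own cutoff, the solvent-only control mean plus 3 SD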;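 also: cells exposed to compound for four days before flow analysis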
Myeloid diff: inducers of myeloid progenitor differentiation, confirmation, cell-based, GFP/Mac1 flow cytometry, cherry pick 01 | shares compounds with Myeloid diff MLP | ER-HoxA9 myeloid progenitors, GFP/Mac1 double-positive flow | calls only | hit rate 2% among 2,300 | AID 651706, 2012;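 active = share of green or green-and-red cells above 9 and 9% in run 1 or 4 and 3% in run 2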
GFP autofluor: compound fluorescence in myeloid differentiation counter-screen | shares compounds with Myeloid diff MLP | ER-HoxA9 myeloid progenitors, no estrogen, GFP autofluorescence flow cytometry; vehicle wells 0%, positive control 100% | fluorescence response, % (test concentration not listed) | hit rate 7.4% among 2,300 | AID 651707;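 active = over 5% cells positive for green fluorescent reporter, or over 2% positive for both it and APC stain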;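 also: range taken on the double positive population between DMSO and positive control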
Starred values were filed as active, the others as inactive; i = inactive; nt = not tested or not shown; + = active, no number. Shown are actives, neighbours in structure and some others; about 2.3% of the full set was active somewhere.

SMILES | CSN inh | TPT1 inh | HNF4A DNA FP | Rpn11 block | Myeloid diff MLP | Myeloid diff | GFP autofluor
COc1ccccc1OCc1nnc(SCCN2CCOCC2)o1 | 0 | 1 | 2 | -2 | i | i | 0
CCCn1nc(C(=O)Oc2ccc3c(C)cc(=O)oc3c2)c2ccccc2c1=O | 9 | -1 | -4 | -9 | i | nt | nt
Cc1ccc(OCC(=O)N2N=C(c3ccc(Cl)cc3)CC2c2ccco2)c([N+](=O)[O-])n1 (stereo not drawn) | -2 | 3 | 4 | 6 | i | nt | nt
CC(OC(=O)Cn1cnc2c1c(=O)n(C)c(=O)n2C)C(=O)N(C)c1ccccc1 (stereo not drawn) | -6 | 0 | -1 | 0 | i | nt | nt
O=C(Nc1sc2c(c1C(=O)NCC1CCCO1)CCCC2)c1cccs1 (stereo not drawn) | -3 | 2 | 3 | -5 | i | i | 0
NC(=O)CC(NC(=O)c1ccccc1)c1ccc(NCc2ccc(F)cc2)c([N+](=O)[O-])c1 (stereo not drawn) | 0 | -4 | 6 | 22 | + | i | 0
Cc1cc2oc(C(=O)Nc3c(C)n(C)n(-c4ccccc4)c3=O)c(C)c2cc1C | -1 | -4 | 2 | -3 | i | i | 0
COc1cccc(Nc2nc(C(N)C3CCCCC3)cs2)n1 (stereo not drawn) | -3 | nt | 3 | 8 | i | nt | nt
COc1cccc(NC(=O)CN(C)CC(=O)Nc2ccc(Cl)cc2[N+](=O)[O-])c1 | 0 | -3 | 1 | 1 | i | nt | nt
O=C1N=C(N2CCN(Cc3ccccc3)CC2)S/C1=C/c1cccs1 | -1 | 3 | 0 | -1 | + | i | 0
CC(C)[C@@H]1CC[C@@H](C)C[C@H]1O | -7 | nt | -2 | 2 | i | nt | nt
N#Cc1cccc(C2CC(OCCF)=CC(=O)O2)c1 (stereo not drawn) | 1 | nt | -2 | nt | i | nt | nt
c1ccc(C2=Nc3ccccc3OC2)cc1 | 4 | -2 | 2 | 0 | i | i | 0
COCc1cc(C)n(CC(=O)Nc2ccccc2C(=O)OC)c(=O)c1C#N | 1 | 0 | 2 | 2 | i | i | 1
COc1ccc(CN2C(=O)C(CC(=O)NC3CCCCC3)CC(C(=O)N(C(C)C)C(C)C)=C2C)cc1 (stereo not drawn) | 7 | nt | 0 | 4 | i | nt | nt
COC(=O)c1cc(NS(=O)(=O)c2ccc(C)c3ccccc23)ccc1N1CCOCC1 | 1 | -4 | -1 | 1 | i | i | 0
Cc1ccc(C)c(N(CC(=O)NC2CCCC2)C(=O)c2oc(C(C)(C)C)cc2C)c1 | 1 | -1 | 0 | -4 | i | i | 0
CCNc1sc(C(=O)c2cccs2)c(N)c1-c1nc2ccccc2s1 | 1 | 20 | 13 | 11 | i | nt | nt
O=c1cc(-c2ccncc2)oc2c1ccc1ccccc12 | 9 | 3 | -3 | -11 | i | nt | nt
CCOc1ccc(N=c2scc(-c3ccc(OC)cc3)n2CCO)cc1 | 4 | -2 | 0 | 5 | i | i | 0
CN(C)CCN(C(=O)c1cccc(Cl)c1)c1nc2c(Cl)cccc2s1 | 4 | -4 | -4 | -7 | i | nt | nt
O=C(CSc1nc2ccccc2n1CC(=O)N1CCCC1)N1CCN(C(=O)c2ccco2)CC1 | 0 | -4 | 2 | 0 | i | i | 0
O=C(Nc1ccccc1F)c1ccc([N+](=O)[O-])s1 | -7 | 4 | 1 | 0 | + | i | 0
O=C(CSc1nc2ccccc2n1CC(=O)N1CCCC1)Nc1ccc2c(c1)OCO2 | 1 | 0 | -7 | 4 | + | i | 0
CCN(CC)Cc1c(O)ccc2c([N+](=O)[O-])c(C)n(-c3ccc(OC)cc3)c12 | 5 | -7 | -2 | -4 | + | i | 0
CC(=O)Nc1sc(C)c(C)c1C(=O)OCC(=O)Nc1ccc(S(N)(=O)=O)cc1 | 8 | nt | 4 | 12 | + | i | 0
